As usually defined, the ED50 is the dose that gives a 50% effect, or the effect in half of the subjects. As a reminder, the LD50 is the dose at which mortality reaches 50%. A higher LD50 goes with lower toxicity.

Six compounds from ChEMBL document CHEMBL1123304 (J Med Chem, 1986) can be followed below.

For data set [1], the species on record is Mus musculus. The data set is described as follows: Compound was evaluated for the inhibitory activity against Tetrabenazine ptosis in mice. The format is functional. Summed up:
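CFLP male mice, 18–22 g, 10/group. Tetrabenazine 35 mg/kg ip at −20 min. Ptosis rated by an observer blind to treatment. Compounds given sc 15 or 30 min beforehand. Controls received the vehicle. ED50 with range.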

The species entered for data set [2] is Mus musculus. The data set is described as follows: Amphetamine induced motility in mice. Type of data set: functional.
Data set [3] deals with Mus musculus. Description: Dose influencing (+/-) the spontaneous motility in mice, administered intraperitoneally (ip). The format is functional. The method, boiled down:
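CFLP male mice, 10/group. Spontaneous motility recorded in a circuit-closing apparatus, no amphetamine. Compounds given 15 or 30 min before testing. Vehicle controls. Minimum dose raising (+) or lowering (−) motility, ip.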

The species entered for data set [4] is Mus musculus. Description: Compound was evaluated for the inhibitory activity against tetrabenazine catalepsy in mice. The format is functional. The method, boiled down:
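Male CFLP (Swiss) mice, 18–22 g, 10/group. Tetrabenazine 25 mg/kg ip, 30 min before testing. Catalepsy scored on a vertical grid. Compounds given sc 15 or 30 min before testing. Controls received the vehicle. ED50 with range.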

The target in data set [5] is Sodium-dependent dopamine transporter (Rattus norvegicus) (UniProt P23977). Description: Inhibitory activity against inducing stereotypy in rats. Type of data set: functional. The method, boiled down: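 Male CFY (Sprague-Dawley) rats. Animals showing stereotypy were placed in an activity meter. Doses giving 5 times control motility were determined. Minimum effective dose, sc.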
Chain of Sodium-dependent dopamine transporter (Rattus norvegicus) (P23977 whole entry): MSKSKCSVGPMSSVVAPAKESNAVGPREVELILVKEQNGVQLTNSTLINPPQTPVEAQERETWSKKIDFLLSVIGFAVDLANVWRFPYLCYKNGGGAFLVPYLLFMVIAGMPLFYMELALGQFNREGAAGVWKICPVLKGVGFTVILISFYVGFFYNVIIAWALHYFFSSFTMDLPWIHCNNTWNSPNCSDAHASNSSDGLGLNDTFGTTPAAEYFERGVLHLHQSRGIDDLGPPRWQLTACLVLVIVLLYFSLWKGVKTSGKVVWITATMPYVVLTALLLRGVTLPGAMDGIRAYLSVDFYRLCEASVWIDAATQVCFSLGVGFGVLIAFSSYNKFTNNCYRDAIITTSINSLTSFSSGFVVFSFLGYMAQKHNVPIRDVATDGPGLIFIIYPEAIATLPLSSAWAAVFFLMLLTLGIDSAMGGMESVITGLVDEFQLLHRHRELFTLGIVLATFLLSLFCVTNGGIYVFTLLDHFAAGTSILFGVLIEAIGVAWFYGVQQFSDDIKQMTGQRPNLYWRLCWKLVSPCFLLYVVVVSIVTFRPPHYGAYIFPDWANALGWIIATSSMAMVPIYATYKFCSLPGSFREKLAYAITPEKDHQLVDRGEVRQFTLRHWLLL

The target in data set [6] is Sodium-dependent dopamine transporter (Mus musculus) (UniProt Q61327). Description: Compound was evaluated for the inhibitory activity against Haloperidol catalepsy in mice. Type of data set: functional. The method, boiled down:
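Male CFLP (Swiss) mice, 18–22 g, 10/group. Haloperidol 5 mg/kg ip, 60 min. Catalepsy tested on a vertical grid. Compounds given sc 15 or 30 min before testing, in saline or the listed vehicles. Controls received the vehicle. ED50 with range.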

For data set [7], the species on record is Felis catus. The data set is described as follows: Compound was tested for potentiating the dopamine-induced hypotension in cats. The format is functional.
The nature of data set [8]: Lethal effect was determined in mice. Type of data set: ADME, organism-based. The note with it: mouse, in vivo. Summed up:
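Male CFLP (Swiss) mice, 18–22 g, dosed sc. Vehicle was physiological saline, with Tween-80 added for some compounds in this determination; controls received the solvent. LD50 in mg/kg determined.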

The species entered for data set [9] is Mus musculus. The data set is described as follows: Inhibitory activity against reserpine hypothermia in mice. Type of data set: functional. The method, boiled down: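 Mice (male CFLP, 18–22 g, 10/group) given reserpine 1 mg/kg ip 3 h before testing. Rectal temperature read with a thermistor probe. Compounds given sc 15 or 30 min before testing. Minimum effective dose.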

Data set [10] relates to Mus musculus. Description: Compound was evaluated for the dose influencing (+/-) the amphetamine induced motility in mice, administered intraperitoneally (ip). The format is functional.
In data set [11] the test system is Mus musculus. The data set is described as follows: Inhibitory activity against tetrabenazine catalepsy in mice (sc). Type of data set: functional.
In data set [12] the test system is Mus musculus. Description: Inhibition of tetrabenazine ptosis in mice (sc). Type of data set: functional.
For data set [13], the species on record is Felis catus. Description: Compound was tested for potentiating the dopamine-induced hypotension in cats. The format is functional.

Chain of Sodium-dependent dopamine transporter (Mus musculus) (Q61327 whole entry): as the sequence (P23977 whole entry) above, with S21P, A57V, A194S, H600R, L619V counted along it

As for `CN1Cc2c(NC(=O)CCCl)cccc2C(c2ccccc2)C1` (stereo unspecified), the 50% effective dose (ED50) is 8.8 mg/kg in the data set filed under Mus musculus [1], over 30 mg/kg in the data set listed under Mus musculus [4] and 19 mg/kg in data set [6]. Further, the EDmin is over 15 mg/kg in the data set filed under Mus musculus [2]; over 30 mg/kg with Mus musculus [3]; 20.5 mg/kg in [5]; 1 mg/kg in the data set filed under Felis catus [7]; over 30 mg/kg in the data set listed under Mus musculus [9]. This compound yielded an LD50 in data set [8] of 89 mg/kg.
Take `CN1Cc2c(NC(=O)OCCCl)cccc2C(c2ccccc2)C1` (stereo unspecified): the ED50 in the data set filed under Mus musculus [1] worked out at 2.5 mg/kg; in the data set filed under Mus musculus [4], 9 mg/kg; in [6], 11 mg/kg. The EDmin in the data set listed under Mus musculus [2] was 5 mg/kg; with Mus musculus [3], over 20 mg/kg; in data set [5] it was over 20.5 mg/kg; in the data set listed under Felis catus [7] it was 2 mg/kg; in the data set filed under Mus musculus [9], 20 mg/kg. Also, the LD50 in data set [8] is 160 mg/kg.
Turning to `Cc1ccc(C2CN(C)Cc3c(N)cccc32)cc1` (stereo unspecified), the EDmin was found to be 10 mg/kg with Mus musculus [10], 15 mg/kg in the data set on Mus musculus [3], 0.2 mg/kg in the data set listed under Felis catus [7] and 2 mg/kg in the data set listed under Mus musculus [9]. The 50% effective dose (ED50) in the data set on Mus musculus [11] was 1.6 mg/kg; in the data set with Mus musculus [12] it was about 1.2 mg/kg. The LD50 in data set [8] is 800 mg/kg.
On to `CN1Cc2c(N)cccc2C(c2ccccc2)C1` (stereo unspecified) [NOMIFENSINE], for which the figures for the EDmin in the data set filed under Felis catus [13], in the data set listed under Mus musculus [2] and with Mus musculus [3] were 0.5 mg/kg, over 5 mg/kg and 10 mg/kg, respectively. The same compound yielded an LD50 in [8] of 336 mg/kg.
Consider `CCOC(=O)Nc1cccc2c1CN(C)CC2c1ccc(Cl)cc1` (stereo unspecified), for which the EDmin in the data set filed under Mus musculus [2] stood at 20 mg/kg; in the data set on Mus musculus [3] it was 3 mg/kg; in data set [5] it was 5.2 mg/kg; in the data set filed under Felis catus [7], 0.5 mg/kg; in the data set filed under Mus musculus [9], 10 mg/kg. The median effective dose (ED50) was found to be 4.8 mg/kg with Mus musculus [11] and 0.6 mg/kg with Mus musculus [12]. The LD50 in [8] amounted to 830 mg/kg.
On to `CN1Cc2c(NC(=O)CCl)cccc2C(c2ccccc2)C1` (stereo unspecified), for which the values for the ED50 (in the data set listed under Mus musculus [1]; in the data set listed under Mus musculus [4]; in [6]) were 3 mg/kg, 10 mg/kg and 10 mg/kg, respectively. Also, the EDmin in the data set listed under Mus musculus [2] is 10 mg/kg; with Mus musculus [3] it was 20 mg/kg; in data set [5], 8 mg/kg; in the data set filed under Felis catus [7] it was 1 mg/kg; in the data set listed under Mus musculus [9], over 30 mg/kg. The compound further returned an LD50 in data set [8] of 94 mg/kg.
